From ChEMBL document CHEMBL1125819, “Novel benzamides as selective and potent gastrokinetic agents. 2. Synthesis and structure-activity relationships of 4-amino-5-chloro-2-ethoxy-N-[[4-(4-fluorobenzyl)-2- morpholinyl]methyl] benzamide citrate (AS-4370) and related compounds” (J Med Chem, 1991)

Columns and labels:
[1] = system: Rattus norvegicus; assay: Gastric emptying of phenol red semisolid meal in rats at dose of 2.0 mg/kg, administered perorally.; type: functional; conditions: route oral
[2] = system: Mus musculus; assay: Toxicity tested in mouse and expressed as number of dead mouse / number of mouse used after a dose of 1.0 g/kg perorally; + slight toxicity; type: organism-based; conditions: in vivo, po, 1000 mg/kg
Summary of the method: (§1)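 Male ddY mice (18–25 g), groups of 10, given test compound dissolved or suspended in 0.5% tragacanth solution at a single oral dose of 1.0 g/kg. Mortality observed over 7 days after dosing and scored as dead/used per group; + corresponds to 0–2/10 dead.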

[3] = system: Mus musculus; assay: Toxicity tested in mouse and expressed as number of dead mouse / number of mouse used after a dose of 1.0 g/kg perorally; +++ potent toxicity; type: organism-based; conditions: in vivo, po, 1000 mg/kg; summary of the method: as §1
[4] = system: Mus musculus; assay: Toxicity tested in mouse and expressed as number of dead mouse / number of mouse used after a dose of 1.0 g/kg perorally; ++ moderate toxicity; type: organism-based; conditions: in vivo, po, 1000 mg/kg; summary of the method: as §1
[5] = system: Mus musculus; assay: Gastric emptying of phenol red semisolid meal in mouse at the dose of 0.5 mg/kg administered perorally.; type: functional; conditions: route oral
Summary of the method: (§2)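 Mice received oral test article in 0.5% tragacanth, four or five animals per dose. Emptying of a phenol red semisolid meal was expressed as percent enhancement over the mean of 0.5% tragacanth controls. Significance was tested by Duncan's multiple range test.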

[6] = system: Mus musculus; assay: Gastric emptying of phenol red semisolid meal in mouse at the dose of 1.0 mg/kg administered perorally.; type: functional; conditions: route oral; summary of the method: as §2
[7] = system: Rattus norvegicus; assay: Gastric emptying of phenol red semisolid meal in rats at the dose of 0.5 mg/kg administered perorally.; type: functional; conditions: route oral
[8] = system: Rattus norvegicus; assay: Gastric emptying of resin solid meal in rats at the dose of 2.0 mg/kg administered perorally.; type: functional; conditions: route oral
[9] = system: Rattus norvegicus; assay: Gastric emptying of phenol red semisolid meal in rats at the dose of 0.2 mg/kg administered perorally.; type: functional; conditions: route oral

## COc1cc(N)c(Cl)cc1C(=O)NCC1CN(C(C)c2ccc(F)cc2)CCO1 (centres undefined)
[1]
  GE: 13%

## COc1cc(N)c(Cl)cc1C(=O)NCC1CN(Cc2ccc(F)cc2)CCO1 (centres undefined)
[1]
  GE: 38%

## COc1cc(N)c(Cl)cc1C(=O)NCC1CN(Cc2ccccc2F)CCO1 (centres undefined)
[1]
  GE: 28%

## COc1cc(N)c(Cl)cc1C(=O)NCC1CN(Cc2c(C)cc(C)cc2C)CCO1 (centres undefined)
[1]
  GE: 5%

## CCOc1cc(N)c(Cl)cc1C(=O)NCC1C[N+](C)(Cc2ccccc2Cl)CCO1.[I-] (centres undefined)
[1]
  GE: 34%

## COc1cc(N)c(Cl)cc1C(=O)NCC1CN(CCc2ccccc2)CCO1 (centres undefined)
[1]
  GE: 29%

## CCOc1cc(N)c(Cl)cc1C(=O)NCC1CN(Cc2cccc(F)c2)CCO1 (centres undefined)
[1]
  GE: 54%

## CCOc1cc(N)c(Cl)cc1C(=O)NCC1CN(Cc2ccc(C#N)cc2)CCO1 (centres undefined)
[2]
  Acute toxicity: slight toxicity
[1]
  GE: 46%

## COc1cc(N)c(Cl)cc1C(=O)NCC1CN(Cc2ccccc2C#N)CCO1 (centres undefined)
[2]
  Acute toxicity: slight toxicity
[1]
  GE: 43%

## CCOc1cc(N)c(Cl)cc1C(=O)NCC1CN(Cc2cc(F)cc(F)c2)CCO1 (centres undefined)
[1]
  GE: 52%

## CCOc1cc(N)c(Cl)cc1C(=O)NCC1CN(Cc2ccccc2C#N)CCO1 (centres undefined)
[1]
  GE: 29%

## CCOc1cc(N)c(Cl)cc1C(=O)NCC1CN(C(C)c2ccc(Cl)cc2)CCO1 (centres undefined)
[1]
  GE: 33%

## CCOc1cc(N)c(Cl)cc1C(=O)NCC1CN(Cc2ccc(C(=O)O)cc2)CCO1 (centres undefined)
[1]
  GE: 13%

## COc1cc(N)c(Cl)cc1C(=O)NCC1CN(Cc2ccc(N)cc2)CCO1 (centres undefined)
[1]
  GE: 17%

## COc1cccc(CN2CCOC(CNC(=O)c3cc(Cl)c(N)cc3OC)C2)c1 (centres undefined)
[1]
  GE: 10%

## COc1cc(N)c(Cl)cc1C(=O)NCC1CN(Cc2ccc(Cl)c(Cl)c2)CCO1 (centres undefined)
[1]
  GE: 16%

## CCOc1cc(N)c(Cl)cc1C(=O)NCC1CN(Cc2ccccc2Cl)CCO1 (centres undefined)
[2]
  Acute toxicity: slight toxicity
[1]
  GE: 51%

## COc1cc(N)c(Cl)cc1C(=O)NCC1CN(C(c2ccccc2)c2ccccc2)CCO1 (centres undefined)
[1]
  GE: 15%

## CCOc1cc(NC=O)c(Cl)cc1C(=O)NCC1CN(Cc2ccc(F)cc2)CCO1 (centres undefined)
[1]
  GE: 33%

## COc1cc(N)c(Cl)cc1C(=O)NCC1CN(Cc2c(F)c(F)c(F)c(F)c2F)CCO1 (centres undefined)
[2]
  Acute toxicity: slight toxicity
[1]
  GE: 39%

## CCOc1cc(N)c(Cl)cc1C(=O)NCC1CN(Cc2ccc(Cl)cc2[N+](=O)[O-])CCO1 (centres undefined)
[1]
  GE: 47%

## CCOc1cc(N)c(Cl)cc1C(=O)NCC1CN(Cc2cccc(C#N)c2)CCO1 (centres undefined)
[1]
  GE: 33%

## CCOc1cc(N)c(Cl)cc1C(=O)NCC1CN(C(C)c2ccccc2)CCO1 (centres undefined)
[3]
  Acute toxicity: potent toxicity
[1]
  GE: 44%

## CCOc1cc(N)c(Cl)cc1C(=O)NCC1CN(Cc2cccc(Cl)c2)CCO1 (centres undefined)
[4]
  Acute toxicity: moderate toxicity
[1]
  GE: 58%

## COc1cc(N)c(Cl)cc1C(=O)NCC1CN(Cc2cccc(C#N)c2)CCO1 (centres undefined)
[3]
  Acute toxicity: potent toxicity
[1]
  GE: 42%

## COc1cc(N)c(Cl)cc1C(=O)NCC1CN(C(C)c2ccccc2)CCO1 (centres undefined)
[3]
  Acute toxicity: potent toxicity
[1]
  GE: 42%

## CCOc1cc(N)c(Cl)cc1C(=O)NCC1CN(Cc2ccccc2)CCO1 (centres undefined)
[5]
  GE: 35%
[6]
  GE: 23%
[2]
  Acute toxicity: Partially active
[7]
  GE: 34%
[1]
  GE: 54%
[8]
  GE: 58%

## COc1cc(N)c(Cl)cc1C(=O)NCC1CN(Cc2ccccc2)CCO1 (centres undefined)
[5]
  GE: 41%
[6]
  GE: 59%
[4]
  Acute toxicity: Partially active
[7]
  GE: 18%
[1]
  GE: 39%
[8]
  GE: 16%

## CCOc1cc(N)c(Cl)cc1C(=O)NCC1CN(CCCc2ccccc2)CCO1 (centres undefined)
[1]
  GE: 18%

## COc1cc(N)c(Cl)cc1C(=O)NCC1CN(Cc2cccc(C(F)(F)F)c2)CCO1 (centres undefined)
[4]
  Acute toxicity: moderate toxicity
[1]
  GE: 43%

## COc1cc(N)c(Cl)cc1C(=O)NCC1CN(Cc2ccc(C(F)(F)F)cc2)CCO1 (centres undefined)
[1]
  GE: 23%

## CCOc1cc(N)c(Cl)cc1C(=O)NCC1CN(Cc2ccc(C(=O)OC)cc2)CCO1 (centres undefined)
[1]
  GE: 52%

## CCOc1cc(N)c(Cl)cc1C(=O)NCC1CN(Cc2c(F)c(F)c(F)c(F)c2F)CCO1 (centres undefined)
[1]
  GE: 23%

## CCOc1cc(NC(C)=O)c(Cl)cc1C(=O)NCC1CN(Cc2ccc(F)cc2)CCO1 (centres undefined)
[5]
  GE: 75%
[6]
  GE: 82%
[9]
  GE: 33%
[7]
  GE: 22%
[1]
  GE: 74%
[8]
  GE: 0%

## CCOc1cc(N)c(Cl)cc1C(=O)NCC1C[N+]([O-])(Cc2ccccc2Cl)CCO1 (centres undefined)
[1]
  GE: 52%

## COc1cc(N)c(Cl)cc1C(=O)NCC1CN(Cc2ccc(C#N)cc2)CCO1 (centres undefined)
[5]
  GE: 15%
[6]
  GE: 44%
[2]
  Acute toxicity: slight toxicity
[9]
  GE: 0%
[7]
  GE: 21%
[1]
  GE: 49%
[8]
  GE: 36%

## COc1cc(N)c(Cl)cc1C(=O)NCC1CN(Cc2ccc([N+](=O)[O-])cc2)CCO1 (centres undefined)
[1]
  GE: 22%

## COc1cc(N)c(Cl)cc1C(=O)NCC1CN(Cc2cccc(F)c2)CCO1 (centres undefined)
[1]
  GE: 30%

## CCOc1cc(N)c(Cl)cc1C(=O)NCC1CN(Cc2ccc(F)cc2F)CCO1 (centres undefined)
[5]
  GE: 83%
[6]
  GE: 89%
[9]
  GE: 0%
[7]
  GE: 42%
[1]
  GE: 76%
[8]
  GE: 76%

## CCOc1cc(N)c(Cl)cc1C(=O)NCC1CN(Cc2ccc(F)c(F)c2)CCO1 (centres undefined)
[1]
  GE: 46%

## COc1cc(N)c(Cl)cc1C(=O)NCC1CN(Cc2ccc(C(=O)O)cc2)CCO1 (centres undefined)
[1]
  GE: 18%

## CCOc1cc(N)c(Cl)cc1C(=O)NCC1CN(Cc2cccc(C(F)(F)F)c2)CCO1 (centres undefined)
[5]
  GE: 4%
[6]
  GE: 21%
[2]
  Acute toxicity: slight toxicity
[9]
  GE: 32%
[7]
  GE: 37%
[1]
  GE: 58%
[8]
  GE: 22%

## COc1ccc(CN2CCOC(CNC(=O)c3cc(Cl)c(N)cc3OC)C2)cc1 (centres undefined)
[1]
  GE: 10%

## COc1cc(N)c(Cl)cc1C(=O)NCC1CN(Cc2ccc(Br)cc2)CCO1 (centres undefined)
[1]
  GE: 15%

## CCOc1cc(N)c(Cl)cc1C(=O)NCC1CN(Cc2ccc(Cl)cc2)CCO1 (centres undefined)
[5]
  GE: 0%
[6]
  GE: 21%
[2]
  Acute toxicity: slight toxicity
[9]
  GE: 37%
[7]
  GE: 50%
[1]
  GE: 63%
[8]
  GE: 65%

## CCOc1cc(N)c(Cl)cc1C(=O)NCC1CN(Cc2ccccc2F)CCO1 (centres undefined)
[1]
  GE: 60%

## CCOc1cc(N)c(Cl)cc1C(=O)NCC1CN(CCCCc2ccccc2)CCO1 (centres undefined)
[1]
  GE: 47%

## COc1cc(N)c(Cl)cc1C(=O)NCC1CN(Cc2ccc(Cl)cc2)CCO1 (centres undefined)
[4]
  Acute toxicity: moderate toxicity
[1]
  GE: 36%

## COc1cc(N)c(Cl)cc1C(=O)NCC1CN(Cc2ccc(C)cc2)CCO1 (centres undefined)
[1]
  GE: 11%

## CCOc1cc(N)c(Cl)cc1C(=O)NCC1CN(Cc2ccc(F)cc2)CCO1 (centres undefined) [MOSAPRIDE]
[5]
  GE: 44%
[6]
  GE: 37%
[4]
  Acute toxicity: Partially active
[9]
  GE: 44%
[7]
  GE: 46%
[1]
  GE: 61%
[8]
  GE: 79%
